CHT inh: inhibitors of human choline transporter CHT | CHT-expressing cells, membrane potential dye, choline response; stronger effect = lower value | B-score at 10 µM | 310,000 compounds, 0.86% hits;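 active means B-score over 3 SD under the library average, and starting fluorescence ratio not unusually high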;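 further: choline stimulus applied at its EC90 after an EC20 pre-addition; B-score computed on integrated fluorescence ratio after choline addition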
T cell HTS: T cell immune modulation candidate | 2C CD8+ T cell-vesicle binding, flow cytometry; stronger effect = lower value | response (vesicle binding), % at 7 µM | 330,000 compounds, 0.068% hits | AID 2052;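 active means response, share of CD8 T cells binding vesicles, and their 90th percentile fluorescence all below set limits, cut at about 80% in these data, passing the limit was not always enough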;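 further: values below 100% mean blocked vesicle binding to the CD8+ T cells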
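Material: murine 2C transgenic CD8+ T lymphocytes / Also added: QL9-peptide-loaded Drosophila micro-vesicles bearing Ld, ICAM-1 and B7-1 / Schedule: binding step 1.5 h, 37 °C, antibody labelling 20 min, ice / Signal: flow cytometry, PE anti-B7-1 (FL2) versus Alexa647 anti-CD8 (FL8), PFA-fixed / Evaluation: percent CD8+ FL2 mean versus row control / Benchmarks: naked versus QL9-loaded vesicles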
p-CIP stab down: compounds decreasing mouse p/CIP protein stability; 290,000 compounds, 0.01% hits; decrease of EGFP signal, % at 10 µM; AID 1984; F442A p/CIP-EGFP cells, EGFP fluorescence, 16 h; Q05BA5;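 active means EGFP signal decrease of at least 30% at 10 µM or well 3 SD below plate mean, unless failing retest; inactive means the rest, including hits failing retest or dose response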
GPR7 antag: human neuropeptides B/W receptor 1 antagonism; GPR7-expressing cells, fluorescence antagonist assay; inhibition, % at 4.4 µM; 290,000 compounds, 1.1% hits; AID 1861; in the data active means inhibition above about 16%, passing the limit was not always enough;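 further: cells stimulated with the agonist NPW; 0% = agonist with vehicle and 100% = vehicle without agonist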
DSG3 Ab inh: human desmoglein-3 autoantibody binding inhibition; P32926; binding (percent of control), % at 10 µM; AID 588358; DSG3-coupled beads, scFv-anti-DSG3-GFP binding, flow cytometry; stronger effect = lower value; 310,000 compounds, 0.48% hits;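 active means binding more than 3 SD below its plate's average and above zero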;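 further: hits lower antibody fragment binding to DSG3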
Target sequence (P32926 whole entry, looked up, the tested form may be a part): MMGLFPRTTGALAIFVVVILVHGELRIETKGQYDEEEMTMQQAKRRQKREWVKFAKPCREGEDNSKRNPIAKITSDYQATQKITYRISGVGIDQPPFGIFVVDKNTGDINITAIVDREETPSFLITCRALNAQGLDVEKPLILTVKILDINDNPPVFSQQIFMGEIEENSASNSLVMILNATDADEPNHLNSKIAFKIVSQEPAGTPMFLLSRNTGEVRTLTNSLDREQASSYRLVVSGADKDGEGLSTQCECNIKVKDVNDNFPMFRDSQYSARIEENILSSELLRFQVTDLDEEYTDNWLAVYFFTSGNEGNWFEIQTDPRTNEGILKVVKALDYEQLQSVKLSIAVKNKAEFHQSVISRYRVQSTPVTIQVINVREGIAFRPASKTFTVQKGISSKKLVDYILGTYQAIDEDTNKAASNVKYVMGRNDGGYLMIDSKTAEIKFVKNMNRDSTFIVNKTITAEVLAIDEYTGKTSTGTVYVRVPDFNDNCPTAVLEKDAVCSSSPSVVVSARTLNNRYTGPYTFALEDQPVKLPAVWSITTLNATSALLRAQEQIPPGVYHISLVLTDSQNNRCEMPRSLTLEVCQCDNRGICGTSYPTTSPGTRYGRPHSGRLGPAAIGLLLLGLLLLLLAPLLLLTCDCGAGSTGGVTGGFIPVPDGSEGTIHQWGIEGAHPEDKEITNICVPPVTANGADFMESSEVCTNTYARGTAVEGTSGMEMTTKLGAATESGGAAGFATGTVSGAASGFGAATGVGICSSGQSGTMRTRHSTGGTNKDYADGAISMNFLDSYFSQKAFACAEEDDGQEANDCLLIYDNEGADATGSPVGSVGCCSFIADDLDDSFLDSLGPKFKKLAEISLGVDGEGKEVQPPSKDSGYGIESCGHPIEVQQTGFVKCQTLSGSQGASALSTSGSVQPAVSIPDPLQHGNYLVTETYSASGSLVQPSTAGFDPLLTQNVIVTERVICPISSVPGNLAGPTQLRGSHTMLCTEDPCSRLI
CHT PAM: allosteric activators of human choline transporter CHT. 310,000 compounds, 0.49% hits. B-score at 10 µM. AID 488977. Q9GZV3. CHT-expressing cells, membrane potential dye, choline EC20; stronger effect = higher value; LV-AA mutant CHT in HEK293 cells;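 active means initial fluorescence not abnormally high and integrated response B-score, plate-corrected, over 3 SD above library mean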
An asterisk follows results filed as active; i = inactive; / = not tested or not shown. In the library only some 2.3% were active in any assay of this set; here they are far more common.

SMILES	CHT inh	T cell HTS	p-CIP stab down	GPR7 antag	DSG3 Ab inh	CHT PAM
O=C(N/N=C/c1ccccc1)c1ccco1	i	358	-6	-2	/	i
Cc1ccc(-c2cc(C(=O)Nc3c(C)n(C)n(-c4ccccc4)c3=O)[nH]n2)c(O)c1	i	494	5	0	-21*	i
Cc1ccc(NC(=O)Nc2ccccc2)cc1[N+](=O)[O-]	i	186	-8	25*	122	i
CCOC(=O)C[N+](C)(C)CCOC1CC2CCC1(C)C2(C)C (centres undefined)	i	189	-33	9	99	i
COc1cc(OC)c(C(=O)c2ccccc2[N+](=O)[O-])c(OC)c1	/	/	/	/	97	/
COc1ccc(-n2c(=S)[nH]c3cc(C(=O)Nc4ccccc4OC)ccc3c2=O)cc1	i	172	3	-3	/	i
O=S1(=O)c2ccc(Br)cc2N2CC[C@H](C2)N1Cc1ccc(Cl)cc1	/	/	/	/	100	/
O=C(Cc1ccc(Br)cc1)c1ccc(O)cc1O	-6.7*	563	11	0	100	i
CC1CN(C(=O)COC(=O)/C=C/c2ccccc2)CC(C)O1 (centres undefined)	/	/	/	/	101	/
Nc1nc(SCc2nnc(SCC(=O)O)n2-c2ccccc2)nc2sc3c(c12)CCCC3	i	260	-6	-6	-17*	i
CC(C)OC(=O)CSc1nc2c(cc1C#N)CCCCC2	i	402	-5	5	87*	i
Cn1c(COc2ccccc2)nnc1SCC(=O)Nc1nnc(C2CC2)s1	/	/	/	/	101	/
Cn1c(SCc2cccc(F)c2)nnc1-c1cnccn1	i	238	6	9	77*	i
CSc1ccc(C=NNc2ccc(S(=O)(=O)Nc3ccccc3C(=O)O)cc2[N+](=O)[O-])cc1	/	389	/	/	72*	/
Cc1cc(/C=N/NC(=O)c2ccccc2F)c(C)n1-c1ccccc1	-6.3*	259	-4	7	109	i
COC(=O)c1cc(C(=O)OC)cc(N2C(=O)CC(NNC(=O)c3ccccc3Br)C2=O)c1 (centres undefined)	i	603	-15	0	103	i
CCSC(=O)N(CC)CC(=O)Nc1c(CC)cccc1CC	i	542	-7	21*	103	i
CC1CCCC(C)N1CCCNC(=O)C1CCCN(S(=O)(=O)N2CCCCC2)C1 (centres undefined)	/	/	/	/	93	/
Cc1cc(O)c2c(CN3CCN(Cc4ccccc4)CC3)cc(=O)oc2c1	i	746	-8	5	95	i
Cc1ccc(C)c(N2N=C(C(=O)OCc3nnc(-c4ccccc4Br)o3)CCC2=O)c1	/	/	/	/	105	/
COc1cccc(C2c3cc4c(cc3OC(NNC(N)=O)C2C)OCO4)c1O (centres undefined)	/	/	/	/	94	/
COc1cccc2cc(C(=O)N3CCN(C(=O)c4ccco4)CC3)c(=O)oc12	i	462	2	-19	103	i
CC(=O)Oc1[nH]c(=O)c2cccc3c2c1CCC3	/	/	/	/	101	/
CC(=O)c1c(C)[nH]c(C(=O)OCC(=O)NCc2ccccc2)c1C	/	/	/	/	98	/
CC(NC(=O)/C=C/c1ccco1)c1nc2ccccc2n1Cc1ccccc1F (centres undefined)	i	260	-7	3	81*	i
COc1ccc(OC)c(Nc2cc(C)nc3nc(C)nn23)c1	i	263	-16	0	82*	i
CCc1cccc(CC)c1NC(=O)Cn1c(-c2ccccc2Cl)nc2ccccc21	i	127	-1	18*	126	i
Cc1cccc(N2C(=O)c3cccc4c(N)ccc(c34)C2=O)c1	i	233	-275	11	107	i
Cc1n[nH]c(C)c1N1C(=O)c2cccc3c(Br)ccc(c23)C1=O	-7.4*	192	0	-6	102	i
COc1ccc(-c2cc(C(=O)NCc3cccnc3)no2)cc1	i	546	-9	18*	100	i

Bioassay records from PubChem.
